Only some compounds are listed: those with a hit (about 4.9% of all), similar ones and a draw of the others.
NF-kB neuron act – compounds increasing NF-kB expression in human neuronal cells; NF-kB reporter expression; stronger effect = higher value; fold change at 12.5 µM; 1.6% of 190,000 active; AID 1239; in the data active means fold change above about 3.3
STAT3 act – STAT3 signaling activation | 0.91% of 190,000 active | AID 871 | activation (% of control), % at 5.6 µM | U3A cells, IL-6 STAT3-luciferase reporter, luminescence; 100% = signal with IL-6 EC80 alone;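 active means activation above the screen-wide mean of compound activation plus 3 SD, cut at about 130% in these data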;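 further: 0% = background luminescence of wells with medium and substrate only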
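Test system: human U3A cells carrying STAT3-luciferase construct; control set: IL-6-only wells as 100% reference; timing: compound pre-incubation 1 h before IL-6, then 6 h stimulation at 37 °C; also added: IL-6 stimulus at 33 ng/mL final; evaluation: % activation versus median of IL-6-stimulated wells; detection: reporter luminescence signal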
STAT1 blocker – STAT1 signaling inhibition | NIH 3T3 STAT1-luciferase reporter, IFN-gamma, luminescence | inhibition, % at 5.5 µM | 0.35% of 200,000 active;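 active means inhibition above a set limit, the mean inhibition across all tested compounds plus 3 SD, cut at about 34% in these data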;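 further: 0% = IFN-gamma with DMSO and 100% = IFN-gamma with 300 µM nifuroxazide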
STAT1 activator – increases IFN-gamma driven STAT1 reporter signal. NIH 3T3 STAT1-luciferase reporter, luminescence; 100% = IFN-gamma alone, no compound. activation (% of control), % at 5.5 µM. 2.6% of 200,000 active;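 active means activation above the screen-wide mean activation plus 3 SD, cut at about 130% in these data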;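 further: raw ratio to IFN-gamma control signal so 100% means no change and 0% no light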
STAT3 blocker – reduces IL-6 driven STAT3 reporter signal; inhibition, % at 5.5 µM; U3A cells, IL-6 STAT3-luciferase reporter, luminescence; host cell line lacks STAT1; 0.89% of 190,000 active;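 active means inhibition above the mean inhibition across all screened compounds plus 3 SD, cut at about 44% in these data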;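 further: 0% = DMSO only wells and 100% = 100 µM nifuroxazide control wells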
APP 5'UTR act – APP 5'UTR luciferase reporter activation | SH-SY5Y APP 5'UTR luciferase reporter, luminescence; zero percent = DMSO vehicle wells | activation, % at 2 µM | 1% of 190,000 active;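 active means activation above a set limit, based on mean plus 3 SD of controls, cut at about 140% in these data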
* marks the source's active call; other numbers are inactive results; / = no result given.

SMILES | NF-kB neuron act | STAT3 act | STAT1 blocker | STAT1 activator | STAT3 blocker | APP 5'UTR act
COc1ccc(-c2cn3cc(C)ccc3n2)cc1OC | 5.67* | 84.1 | -36.3 | 133.5* | 21.8 | 183.6*
CCOC(=O)c1ccc(NC(=O)N2CCc3ccccc32)cc1 | 7.88* | 93.7 | -26.6 | 124.7 | 9.7 | 205.3*
O=C(NNC(=O)C1CC2CCC1C2)c1sc2ccccc2c1Cl (stereo not given) | 0.73 | 79.5 | -32.9 | 129.7* | 26.0 | 43.1
CCOc1ccc(-c2ccc(SCC(=O)Nc3nnc(C)s3)nn2)cc1 | 2.64 | 89.2 | -4.4 | 103.4 | 22.4 | 183.2*
c1ccc2oc(SCc3cn4ccccc4n3)nc2c1 | 3.42* | 93.2 | -33.3 | 130.8* | 11.8 | 124.6
O=C(NC1CCCC1)C1CCCN1C(=O)Nc1ccccc1 (stereo not given) | 0.98 | 103.7 | -4.0 | 103.7 | 1.3 | -6.3
O=C(NCc1ccco1)c1cc(-c2cccs2)on1 | 5.18* | 106.1 | -32.5 | 129.8* | -3.9 | 35.1
COc1ccc(NC(=O)c2c(C(F)(F)F)nn(C)c2SCc2ccccc2Cl)cc1 | 1.02 | 105.8 | 5.0 | 95.5 | -1.2 | /
c1ccc(-n2ncc3c(NCC4CCCO4)ncnc32)cc1 (stereo not given) | 2.22 | 104.8 | -31.9 | 129.2* | 1.7 | 59.7
Fc1ccc(CSc2nc3ncccc3[nH]2)cc1 | 1.47 | 91.1 | -2.9 | 102.6 | 18.9 | 27.4
CC(=O)NS(=O)(=O)c1ccc(N=c2ssc3c2-c2ccc(C)cc2NC3(C)C)cc1 | 1.61 | 100.1 | -38.1 | 134.0* | 2.5 | -4.0
N#Cc1c(Cl)nsc1NC(=O)c1ccccc1 | 0.56 | 55.8 | 55.4* | 48.9 | 55.9* | -1.9
CCOc1ccc(-c2nnc(-c3ccc(OC)cc3)o2)cc1 | 1.56 | 94.8 | -7.8 | 105.1 | 7.7 | 6.8
Cc1csc(NC(=O)C2CCCO2)n1 (stereo not given) | 0.92 | 104.0 | 1.2 | 98.9 | 0.2 | -0.1
CCn1cc(C=C2C(=O)c3ccccc3C2=O)c2ccccc21 | 0.95 | 125.1 | -1.1 | 101.0 | -29.1 | 7.9
Cc1ccc(C(=O)O/N=C(\N)c2nonc2N)cc1 | 1 | 96.3 | -37.7 | 134.3* | 0.3 | 13.1
Cc1ccccc1NC(=O)N1CCCC(c2nc(-c3ccc(F)cc3)no2)C1 (stereo not given) | 1.08 | 88.0 | -3.7 | 103.4 | 19.4 | 14.2
O=[N+]([O-])c1ccc(-c2cn(-c3ccccc3)c(=S)[nH]2)cc1 | 1.09 | 105.9 | -34.0 | 130.9* | -7.4 | 39.9
CN(C)c1ccc(/C=N/NC(=O)C2CC2c2ccccc2)cc1 (stereo not given) | 0.95 | 95.7 | -5.0 | 102.7 | 11.8 | -9.7
Cc1ccc(NC(=O)Nc2cc(C)on2)cc1 | 1.95 | 92.3 | -32.2 | 130.1* | 14.4 | 66.8
COc1cccc(/C=N/Nc2nn3cnnc3c3ccccc23)c1 | 0.5 | 78.2 | 9.8 | 91.0 | 31.6 | -7.9
Cc1ccc(NC(=O)c2ccc3ccccc3n2)nc1 | 6.16* | 153.0* | -51.0 | 146.6* | -52.5 | 154.8*
CCOC(=O)c1sc(-c2ccccc2)cc1N | 2.45 | 105.0 | -47.1 | 132.1* | -2.7 | 85.7
CC(C)c1ccc(NC(=O)CCCN2C(=S)NC(C)(C)CC2C)cc1 (stereo not given) | 0.84 | 83.9 | -1.7 | 100.2 | 24.9 | 20.3
COCCNC(=O)c1cc2sc3ccccc3c2s1 | 2.26 | 86.8 | -40.8 | 136.8* | 17.8 | 103.8
SMILES | NF-kB neuron act | STAT3 act | STAT1 blocker | STAT1 activator | STAT3 blocker | APP 5'UTR act
CC(/C=N/NC(=O)CSc1nc(C)cc(C)n1)=C\c1ccccc1 | 0.98 | 109.8 | -2.9 | 102.6 | -8.0 | 13.8
O=C(COC(=O)c1ccc[n+]([O-])c1)Nc1c(Br)cc([N+](=O)[O-])cc1Br | 1.33 | 102.8 | 0.3 | 98.5 | 4.7 | -1.1
COc1cccc(OCc2nc3ccccc3[nH]2)c1 | 3.36* | 91.6 | -28.6 | 125.9 | 18.3 | 131.0
COC(=O)/C(=N/Nc1ccccc1C)N1CCCc2ccccc21 | 1.11 | 106.5 | 2.2 | 98.0 | -8.0 | -26.1
O=c1oc2ccccc2cc1-c1nc2ccccc2o1 | 4.39* | 105.3 | -23.6 | 121.5 | -1.0 | 151.8*
CC(=O)c1cccc(NC(=S)NC(=O)c2ccccc2)c1 | 3.77* | 92.6 | -36.7 | 132.7* | 8.3 | 70.9
Cc1ccc2c(c1)C(=O)C(=O)N2CCOc1ccccc1 | 3.61* | 95.3 | -27.1 | 122.9 | 8.8 | -79.0
CC(C)Oc1cccc(C(=O)NC2=NCCS2)c1 | 2.06 | 102.2 | -37.4 | 132.3* | 8.2 | 86.5
O=c1oc2ccccc2cc1-c1nc(-c2ccccc2)no1 | 4.12* | 66.3 | -48.5 | 144.6* | 41.3 | 75.8
CN(C)S(=O)(=O)c1cccc(NC(=O)c2cc3ccccc3o2)c1 | 1.17 | 95.2 | -5.8 | 105.3 | 6.1 | 39.2
Cc1ccc2nsnc2c1NC(=O)c1cncc(Br)c1 | 1.1 | 102.7 | 3.7 | 96.1 | -1.0 | 0.1
COc1ccc(NS(=O)(=O)c2cccc(NC(=O)c3cnccn3)c2)cc1Br | 1.34 | 101.6 | 23.7 | 77.6 | 5.3 | -9.2
O=C(N/N=C/c1ccccn1)c1cccs1 | 1.19 | 92.8 | -35.6 | 131.7* | 18.8 | 18.0
CC(C)Cn1c(/C=C/c2ccccc2)nc2ccccc21 | 2.1 | 98.5 | -39.8 | 135.6* | 4.1 | 48.9
CCOC(=O)N1CCN(C(=O)CSCc2ccccc2)CC1 | 1.64 | 108.4 | -33.5 | 129.8* | -11.5 | 54.8
CC(c1ccccc1)N1CCc2[nH]c(=S)[nH]c(=O)c2C1 (stereo not given) | 1.39 | 105.5 | -1.5 | 103.0 | -1.3 | -4.1
CCN1C=CC(=C2C(=O)c3ccccc3C2=O)C=C1 | 0.24 | 12.0 | 88.0* | 19.8 | 108.7* | -69.8
Cc1ccc(/C=C/C(=O)c2ccc(C)cc2)cc1 | 1.6 | 96.1 | -15.4 | 112.1 | 7.8 | 33.5
NS(=O)(=O)c1cccc(NC(=O)c2cc3ccccc3o2)c1 | 1.28 | 86.7 | -17.2 | 113.8 | 18.7 | 16.8
C[C@@H]1NC(=O)c2cc([N+](=O)[O-])cc(I)c2OCC[C@@H](C(=O)NC(CC(=O)O)C(N)=O)NC(=O)[C@H](CC(N)=O)NC1=O (stereo not given in full) | 1.26 | 106.2 | 2.0 | 98.2 | -10.3 | -6.6
O=C(Cn1nc(-c2cccc([N+](=O)[O-])c2)c2ccccc2c1=O)NCC1CCCO1 (stereo not given) | 1.09 | 108.3 | -0.3 | 97.3 | -5.0 | 4.7
c1ccc(COc2ccc(-c3csnn3)cc2)cc1 | 3.18 | 115.0 | -39.7 | 135.7* | -7.0 | 24.1
O=[N+]([O-])c1ccc(O)c(C=Nc2ccc3nc(-c4ccccc4)[nH]c3c2)c1 | 1.75 | 111.6 | -45.0 | 140.1* | -17.0 | 75.5
Oc1ccc(-c2csc(-c3c[nH]c4ccccc34)n2)c(O)c1 | 4.17* | 158.5* | -49.3 | 143.5* | -60.1 | 107.3
CC(C)(C)[C@H]1C=C(C(=O)N2CCN(Cc3ccc4c(c3)OCO4)CC2)O[C@@H](OCc2ccc(CO)cc2)C1 | 0.75 | / | -1.6 | 103.0 | / | -19.4
CCOC(=O)CNC(=O)CSc1nc(C)cc(C)c1C#N | 1.24 | 86.0 | 13.3 | 87.8 | 21.0 | -3.0
